The source of these data is ChEMBL document CHEMBL4825713, “Promising Non-cytotoxic Monosubstituted Chalcones to Target Monoamine Oxidase-B” (ACS Med Chem Lett, 2021).

Data set [1] concerns the target T1, Amine oxidase [flavin-containing] B (Homo sapiens, UniProt P27338).
T1 sequence (P27338 whole entry): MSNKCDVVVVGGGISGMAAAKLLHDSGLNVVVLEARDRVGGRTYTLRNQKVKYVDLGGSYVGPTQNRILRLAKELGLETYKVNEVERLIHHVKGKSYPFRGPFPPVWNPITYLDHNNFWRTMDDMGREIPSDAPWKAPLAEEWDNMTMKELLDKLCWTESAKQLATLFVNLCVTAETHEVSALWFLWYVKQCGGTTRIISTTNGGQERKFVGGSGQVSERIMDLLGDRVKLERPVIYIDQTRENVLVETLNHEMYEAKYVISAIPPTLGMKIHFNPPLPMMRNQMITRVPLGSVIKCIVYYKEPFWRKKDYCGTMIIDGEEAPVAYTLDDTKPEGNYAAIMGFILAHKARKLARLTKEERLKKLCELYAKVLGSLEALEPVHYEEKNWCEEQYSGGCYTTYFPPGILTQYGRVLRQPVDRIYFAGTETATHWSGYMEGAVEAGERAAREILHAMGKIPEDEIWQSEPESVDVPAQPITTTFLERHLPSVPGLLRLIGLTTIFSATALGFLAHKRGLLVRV
Briefly: Reversible inhibition of recombinant human MAO-B using kynuramine as substrate at 4 times Ki incubated for 20 mins.

The target in data set [2] is T1, Amine oxidase [flavin-containing] B. Briefly: Competitive inhibition of recombinant human MAO-B expressed in baculovirus infected BTI cells using varying concentration of kynuramine as substrate at 5 to 40 nM by Lineweaver-burk plot analysis. The conditions noted are these: dose 5-40 nM. In a few lines:
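Initial velocities of human recombinant MAO-B measured at varied kynuramine concentrations, without inhibitor and with inhibitor at 5–40 nM. Data plotted as Lineweaver–Burk double reciprocals (1/v0 vs 1/[S]). Inhibition mode assigned from which intercept changes, x-intercept (−1/Km) versus y-intercept (1/Vmax). Mean ± SD of three independent experiments.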

As for `O=C(/C=C/c1ccccc1[N+](=O)[O-])c1ccccc1`, the “inhibition (INH)” value in data set [1] was “Active”.
As for `O=C(/C=C/c1ccccc1)c1cccc(C(F)(F)F)c1`, the “inhibition (INH)” value in data set [1] and in data set [2] was “Active” in each case.
On to `O=C(/C=C/c1ccccc1)c1ccc(C(F)(F)F)cc1`, for which, in data set [1], the “inhibition (INH)” value was “Active”.
